High-throughput results: PubChem BioAssay, several laboratories
HCV NS3 hel inh: inhibitors of HCV NS3 helicase, primary screen, biochemical, Cy5 molecular beacon fluorescence; Hepatitis C virus NS3 helicase; NS3 helicase DNA unwinding; inhibition, % at 10.9 µM; actives 0.56% (n = 290,000);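 active means inhibition above the mean of all tested compounds plus 3 SD, set per campaign, cut at about 35% in these data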
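assay system = NS3 helicase fragment of HCV | buffer or medium = MOPS pH 6.5, MgCl2, DTT, Tween20, BSA | timing = 60 min unwinding reaction at 25 °C after ATP addition | signal = Cy5 beacon fluorescence read at start and 1 h | read-out basis = % inhibition of unwinding | control set = low DMSO, high thioflavine S at 110 µM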
HSP90 inh: HSP90 inhibitors, primary screen, cell lysate, luminescence. Rabbit reticulocyte lysate, luciferase refolding luminescence, 3 h. inhibition, % at 5.6 µM. actives 0.91% (n = 290,000);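 active means inhibition above the screen-wide mean plus 3 SD, computed separately per campaign, cut at about 16% in these data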;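 further: inhibitors lower the luminescence because luciferase stays unfolded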
DNA FID counter: compounds displacing fluorescent DNA intercalator, primary screen, artefact control for HCV NS3 helicase inhibitor project, biochemical, FID fluorescence. DNA fluorescent intercalator displacement. actives 0.17% (n = 290,000). AID 1845, 2009. inhibition, % at 7.9 µM; in the data active means inhibition above about 37%;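 further: higher means more ethidium bromide displaced from hairpin DNA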
HSF1 inh: HSF1 inhibitors in luciferase reporter cells, primary screen, cell-based, NIH3T3, luminescence | activity change, negative = inhibition, % at 7.5 µM (by protocol) | AID 2098, 2009 | NIH3T3-HGL HSE-luciferase, MG132-induced, luminescence 8 h; hits give low values | actives 0.77% (n = 300,000);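 active means more than half of replicate wells show activity change below -50%, luminescence cut by over half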;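 further: luciferase reports HSF-1 transcriptional activity via heat shock element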
core dimer inh: inhibitors of HCV core protein dimerization, primary screen, biochemical, TR-FRET, high-throughput; inhibition, % at 5 µM; TR-FRET GST/Flag-core106 dimerization, 1536-well; AID 1899, 2009; actives 0.33% (n = 300,000);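 active means inhibition above the mean of all tested compounds plus 3 SD, set per screening campaign, cut at about 45% in these data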
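Assay system: Tagged HCV core106 pair (GST and Flag) | Buffer or medium: KF-containing HEPES buffer, pH 7.45, DTT, CHAPS, BSA | Also added: Eu donor and XL665 acceptor anti-tag antibodies | Dosing: One concentration, 5 µM, in 0.5% DMSO | Timing: 4 h at 22.5 °C | Technique: TR-FRET 671 and 617 nm emission | Repeats: Singlicate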
HSF1 activator: HSF-1 activators, primary screen, NIH3T3-HGL cells, MG132 stress, luminescence, single point | NIH3T3-HGL HSF-1 luciferase reporter, 8 h; 100% = twice DMSO control signal | activation, % at 9 µM | actives 1.7% (n = 300,000);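 active means mean replicate activation of at least 50% with a set share of replicates each reaching 50%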
Each line names hits and unclear results; the compound was inactive in the other large screens. This is a sample that favours compounds with a hit; in the whole collection about 3.9% have one here.

CCOC(=O)c1c(N)sc(N)c1C(=O)OCC	none
O=C(NCc1ccccn1)c1ccc2ccccc2n1	none
CCN(CC)S(=O)(=O)c1cccc(-c2nnc(SCCCC(=O)c3ccccc3)o2)c1	none
Cc1ccc(-c2nc(CSCC(=O)N3CCN(c4ccccn4)CC3)c(C)o2)cc1	none
COC(=O)c1c(NC(=O)c2nc3ccccc3s2)sc2c1CCN(C(C)=O)C2	none (no result: HSF1 inh, HSF1 activator)
COc1cccc(-c2noc(-c3cccs3)n2)c1	HSF1 activator 53.8
Fc1cccc(-c2nnn3c2nc(Cl)c2ccccc23)c1	HSF1 activator 454 (no result: core dimer inh)
NC(=O)CCC(C(=O)O)N1C(=O)c2ccc(O)cc2C1=O (centres undefined)	HSF1 inh -54
CSc1nc2ccc(NS(=O)(=O)c3ccc([N+](=O)[O-])cc3)cc2s1	HSF1 inh -89.0
CC1(C)CC(=O)c2cnc(N3CCc4ccccc4C3)nc2C1	HSF1 activator 55.2
COc1ccc(CNC(=S)N/N=C(\C)c2ccc(OC)cc2)cc1	none
CCC(NC(=O)/C(=C\c1ccc2c(c1)OCO2)NC(C)=O)C(=O)O (centres undefined)	HSF1 activator 59
CCC1(C)CC(c2nc(-c3ccc(OC)cc3)cs2)CCS1 (centres undefined)	none
CC(=O)Nc1cc[n+](C(C)C(=O)c2ccc(Br)cc2)cc1 (centres undefined)	none
Nc1ccc2c(c1)C(=O)c1ccccc1C2=O	none (no result: HCV NS3 hel inh, HSP90 inh, DNA FID counter)
CCCC[C@@H]1C[C@H]1[C@@H](NC(=O)c1cccs1)c1ccc(Cl)cc1	none
CCCN1CCN(CCCNC(=O)c2ccc(CS(=O)c3ccccc3C)o2)CC1 (centres undefined)	none
NC(=O)CC(NC(=O)Cc1cccc2ccccc12)c1ccc(NC2CCCCCCC2)c([N+](=O)[O-])c1 (centres undefined)	none (no result: HCV NS3 hel inh, HSP90 inh, DNA FID counter)
CCc1nc2sc3ccccc3c(=O)c2c(=O)n1Cc1ccc(OC)cc1	HSF1 inh -65
CN1CCN(c2cc(N3CCN(C(=O)c4ccco4)CC3)c3c4c(onc24)-c2ccccc2C3=O)CC1	none
C/C(=N\NC(=O)C1(C)NC(C)(C)Cc2ccccc21)c1ccccc1 (centres undefined)	none
CCCCNC(=O)CSc1nc2ccsc2c(=O)n1C1CCN(C(=O)OCC)CC1	none
c1ccc(CSCc2cn3ccsc3n2)cc1	none
Cn1c(N)c(C(=O)COC(=O)c2ccco2)c(=O)n(C)c1=O	none
COc1cccc2c1C(=O)c1c(O)c3c(c(O)c1C2=O)C[C@](O)(C(C)=O)C[C@H]3O[C@@H]1C[C@@H](N)[C@@H](O)[C@@H](C)O1	HSF1 inh -67.1 (no result: HCV NS3 hel inh, HSP90 inh, DNA FID counter)
Cc1cc(NC(=O)c2ccc(S(=O)(=O)N3CCc4ccccc43)cc2)no1	core dimer inh 72
CCOC(=O)c1c(NC(=O)CSC(=S)N(C)C)sc(C)c1C	HSF1 activator 85
CCOc1ccc(NC(=O)C(Cc2ccccc2)NC(=O)C2CCCCC2)cc1 (centres undefined)	none
Clc1ccc(OCc2nc3ccccc3[nH]2)cc1	HSF1 activator 77
COC(=O)c1cc(=O)n(Cc2ccc3c(c2)OCO3)c(=Nc2ccc(F)cc2)s1	none
Cc1cc(C)n2cc(CSc3ccc(Cl)cc3)nc2n1	none
O=C(CSc1n[nH]c(-c2cccnc2)n1)Nc1ccc([N+](=O)[O-])cc1Br	none
CCCn1c(NCc2ccco2)nc2ccccc21	none
Cc1ccc(N2CC(C(=O)NC3CCC(C)CC3)CC2=O)cc1 (centres undefined)	none
S=C(NCc1ccccc1)NCc1ccco1	HSF1 activator 56 (no result: core dimer inh)
CC(=O)Nc1cc[n+](C(C)C(=O)c2ccccc2)cc1 (centres undefined)	HSF1 inh -67.8
Cc1cc(C)n(-c2nc3ccccc3s2)n1	HSF1 inh -84.2
N#CC(C#N)=C1C=CC=CN1/C(=C\c1ccccc1)C(=O)c1cccs1	HSF1 activator 214
CCC(=O)c1ccc(OCC(=O)Nc2ccccc2C(=O)N2CCCCC2)cc1	none (no result: HCV NS3 hel inh, HSP90 inh, DNA FID counter)
COc1ccc(CNC(=S)Nc2ccc(F)c(Cl)c2)cc1	HSF1 activator 73.4
COc1ccc(-c2nnn(CC(=O)N(CC(=O)NC3CCCC3)c3ccccc3F)n2)cc1OC	none
C=CCSC1=Nc2sccc2C2=NC(=O)CN12	HSF1 inh -75
Cc1cccc(-c2cccc(NC(=O)C3CCCN(C(=O)c4cccnc4)C3)c2)c1 (centres undefined)	HSF1 activator 67 (no result: core dimer inh)
Oc1ccc(CCNc2c3ccccc3nc3ccccc23)cc1O	DNA FID counter 39.4
COc1cccc(COC(=O)C2CC(=O)N(Cc3ccc(C)cc3)C2)c1OC (centres undefined)	none (no result: HCV NS3 hel inh, HSP90 inh, DNA FID counter)
Cc1cccc(C)c1NC(=O)COC(=O)c1cccc2c1C(=O)c1ccccc1C2=O	HSF1 activator 81.8
Cn1cccc1/C=C1\SC(=Nc2cccc(O)c2)NC1=O	none
Cc1cc(NC(=S)N(Cc2ccc(Br)cc2)Cc2ccc(C(=O)O)cc2)ccc1Cl	HSF1 activator 58.2
COc1cc(SC)ccc1C(=O)NNC(=O)c1cc(C)oc1C	none (no result: HCV NS3 hel inh, HSP90 inh, DNA FID counter)
N#Cc1ccccc1CSc1ncccc1C(=O)O	none
CCN(CC)S(=O)(=O)c1cccc(-c2nnc(SCC(N)=O)n2CCc2ccccc2)c1	HSF1 inh -59.6
CCOC(=O)c1c(NS(=O)(=O)c2ccc(Br)cc2)sc2c1CCC2	core dimer inh 70
CCCNC(=O)Cn1c2ccccc2c2nc(=O)cc(C)n21	none
OC(COc1ccc(F)cc1Cl)CN1CCC(Cc2ccccc2)CC1 (centres undefined)	DNA FID counter 39
CCOc1ccccc1C(=O)Nc1ccc(NC(=O)c2ccccc2)cc1	HSF1 inh -79
Cc1ccc2nsnc2c1N(S(C)(=O)=O)S(C)(=O)=O	none
CC(C)CN(CCC(=O)O)CC(C)C	none
Cc1noc(C)c1CSCC(=O)Nc1ccc(S(=O)(=O)C(F)F)cc1	HSF1 inh -57.6 (no result: HCV NS3 hel inh, HSP90 inh, DNA FID counter)
COc1ccc(CN(C)CC(=O)Nc2cccc(S(N)(=O)=O)c2)c(OC)c1OC	none
CCN(Cc1ccccc1)C(=O)C1CCN(Cc2sccc2C)CC1	HSF1 inh -56.3
Clc1ccc(-n2nnnc2-c2ccno2)cc1	none
CCN(CC)S(=O)(=O)c1ccc(OC)c(NC(=O)CC2CCCC2)c1	none
CCCc1nc2ccccc2n1CCc1ccccc1	none
CC1=C(CO)C(=O)OC([C@@H](C)C2CC[C@H]3C4C[C@H]5O[C@]56[C@@H](O)C=CC(=O)[C@]6(C)C4CC[C@]23C)C1 (some centres undefined)	HSF1 activator 64 (no result: HCV NS3 hel inh, HSP90 inh, DNA FID counter)
Cc1ccc(NC(=O)c2cc(-c3ccco3)nc3ccccc23)cc1S(=O)(=O)N1CCOCC1	core dimer inh 69
COc1cc(/C=N/NC(=O)C(C)n2nnc3ccccc32)ccc1O (centres undefined)	none
Cc1cccc(CN2CCC(C(=O)Nc3cccc(-c4cccc(F)c4)c3)CC2)n1	none
